# Assay results reported in ChEMBL document CHEMBL4316620, “Dihydropyrrolones as bacterial quorum sensing inhibitors” (Bioorg Med Chem Lett, 2019).
# Calls of active or inactive are those of the source. No cut-off for these calls is given here.
# Columns and labels:
# [1] = Inhibition of quorum sensing system in Pseudomonas aeruginosa MH602 PlasB::gfp at 62.5 uM incubated for 15 hrs by GFP reporter gene assay
# In short: (§1)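 Reporter strain P. aeruginosa PlasB::gfp (PAMH602) makes its own AHL; lasB promoter drives GFP-ASV. Cultures incubated with compound over 250–31.25 µM at 37 °C for 15 h, then GFP fluorescence read at 535 nm. QSI expressed as % relative to untreated PAMH602 negative control. Furanone positive control.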
# [2] = Inhibition of quorum sensing system in Pseudomonas aeruginosa MH602 PlasB::gfp at 250 uM incubated for 15 hrs by GFP reporter gene assay; in short: as §1
# Pseudomonas aeruginosa [3] = assay: Toxicity in Pseudomonas aeruginosa MH602 PlasB::gfp assessed as inhibition of bacterial growth at 62.5 uM incubated for 15 hrs by spectrophotometry; type: organism-based; settings: MH602, 15 h, read-out: GI
# [4] = Inhibition of quorum sensing system in Pseudomonas aeruginosa MH602 PlasB::gfp at 125 uM incubated for 15 hrs by GFP reporter gene assay; in short: as §1
# Pseudomonas aeruginosa [5] = assay: Toxicity in Pseudomonas aeruginosa MH602 PlasB::gfp assessed as inhibition of bacterial growth at 125 uM incubated for 15 hrs by spectrophotometry; type: organism-based; settings: MH602, 15 h, read-out: GI
# Pseudomonas aeruginosa [6] = assay: Inhibition of biofilm formation in Pseudomonas aeruginosa PAO1 at 250 uM incubated for 6 hrs by crystal violet staining based method; type: functional; settings: for inhibition at 250 µM: PAO1, 6 h
# In short: (§2)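 P. aeruginosa PA01 biofilm. Cultures grown with or without test compound for 6 h. Biofilm biomass quantified by crystal violet staining (OD550). % inhibition calculated relative to DMSO control.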
# Pseudomonas aeruginosa [7] = assay: Toxicity in Pseudomonas aeruginosa MH602 PlasB::gfp assessed as inhibition of bacterial growth at 250 uM incubated for 15 hrs by spectrophotometry; type: organism-based; settings: MH602, 15 h, read-out: GI
# Pseudomonas aeruginosa [8] = assay: Toxicity in Pseudomonas aeruginosa MH602 PlasB::gfp assessed as inhibition of bacterial growth at 31.25 uM incubated for 15 hrs by spectrophotometry; type: organism-based; settings: MH602, 15 h, read-out: GI
# [9] = Inhibition of quorum sensing system in Pseudomonas aeruginosa MH602 PlasB::gfp at 31.25 uM incubated for 15 hrs by GFP reporter gene assay; in short: as §1
# Pseudomonas aeruginosa [10] = assay: Inhibition of biofilm formation in Pseudomonas aeruginosa PAO1 at 62.5 uM incubated for 6 hrs by crystal violet staining based method; type: functional; settings: PAO1, 6 h; in short: as §2
SMILES,inhibition [1],inhibition [2],inhibition at 62.5 µM (Pseudomonas aeruginosa [3]),inhibition [4],inhibition at 125 µM (Pseudomonas aeruginosa [5]),inhibition at 250 µM (Pseudomonas aeruginosa [6]),inhibition at 250 µM (Pseudomonas aeruginosa [7]),inhibition at 31.25 µM (Pseudomonas aeruginosa [8]),inhibition [9],inhibition at 62.5 µM (Pseudomonas aeruginosa [10]),inhibition (Pseudomonas aeruginosa [6])
C=C1C(c2ccc(Br)cc2)=CC(=O)N1c1ccsc1,59.9%,86%,≤ 15%,75%,15 to 30%,87.4%,> 30%,≤ 15%,49.9%,47%,
C=C1NC(=O)C=C1c1cccc(F)c1,52.9%,72.8%,≤ 15%,66.5%,≤ 15%,55.2%,≤ 15%,≤ 15%,39.5%,,
O=C1C=C(c2ccsc2)CN1,26.6%,72.1%,≤ 15%,49.3%,≤ 15%,,≤ 15%,≤ 15%,24.7%,,inactive
C=C1C(c2ccc(Br)cc2)=CC(=O)N1c1ccc(S(C)(=O)=O)cc1,31.3%,58.7%,≤ 15%,58.1%,≤ 15%,10.3%,15 to 30%,≤ 15%,11.2%,,
C=C1C(c2ccccc2F)=CC(=O)N1c1cccc(Br)c1,34.7%,50.5%,≤ 15%,43.3%,≤ 15%,40.8%,≤ 15%,≤ 15%,29.3%,,
O=C1C=C(c2cccc(F)c2)CN1,24%,67.2%,≤ 15%,45.5%,≤ 15%,21.4%,≤ 15%,≤ 15%,22.4%,,
C=C1NC(=O)C=C1c1ccc(CC)cc1,35.1%,67.9%,≤ 15%,59.6%,≤ 15%,38.9%,≤ 15%,≤ 15%,32.5%,,
C=C1C(c2ccc(Br)cc2)=CC(=O)N1c1ccc(Br)cc1,40.4%,54.3%,≤ 15%,50.5%,≤ 15%,17%,≤ 15%,≤ 15%,8.81%,,
C=C1C(c2ccccc2F)=CC(=O)N1c1cccc(F)c1,41.8%,61.1%,≤ 15%,55.2%,≤ 15%,58.9%,≤ 15%,≤ 15%,24%,,
C=C1NC(=O)C=C1c1ccc(F)cc1,60.2%,82.4%,≤ 15%,76.3%,≤ 15%,46.1%,15 to 30%,≤ 15%,33.3%,,
O=C1C=C(c2ccc(Br)cc2)CN1,25%,65.9%,≤ 15%,42.8%,≤ 15%,,≤ 15%,≤ 15%,21.9%,,inactive
C=C1C(c2ccc(Br)cc2)=CC(=O)N1c1csc2ccccc12,42.8%,67.4%,≤ 15%,55.6%,≤ 15%,13.2%,15 to 30%,≤ 15%,34.1%,,
C=C1C(c2ccc(Br)cc2)=CC(=O)N1c1cccc(F)c1,47.7%,50.9%,≤ 15%,49.1%,≤ 15%,29.3%,≤ 15%,≤ 15%,5.8%,,
C=C1NC(=O)C=C1c1ccccc1,31.6%,71.5%,≤ 15%,59%,≤ 15%,47.6%,≤ 15%,≤ 15%,19.6%,,
C=C1C(c2ccc(Br)cc2)=CC(=O)N1c1cccc(Br)c1,37.7%,73.2%,≤ 15%,60.3%,≤ 15%,47.1%,≤ 15%,≤ 15%,12.6%,,
C=C1C(c2ccc(Br)cc2)=CC(=O)N1c1ccc(Cl)cc1,44.9%,52.4%,≤ 15%,50.3%,≤ 15%,43.8%,≤ 15%,≤ 15%,7.39%,,
O=C1C=C(Br)/C(=C/Br)O1,77%,87.5%,> 30%,83.1%,> 30%,87.9%,> 30%,15 to 30%,65.9%,,
C=C1NC(=O)C=C1c1ccc(OC)cc1,44.5%,74.4%,≤ 15%,62.7%,≤ 15%,38.8%,15 to 30%,≤ 15%,37%,,
O=C1C=C(c2ccccc2)CN1,32.4%,57.7%,≤ 15%,60.8%,≤ 15%,14.4%,≤ 15%,≤ 15%,31.7%,,
C=C1NC(=O)C=C1c1ccc(Cl)cc1,49.4%,73.8%,≤ 15%,64.6%,≤ 15%,60.9%,≤ 15%,≤ 15%,33.3%,,
C=C1C(c2ccccc2F)=CC(=O)N1c1ccc(C)cc1,53.3%,65%,≤ 15%,62.8%,≤ 15%,49.3%,≤ 15%,≤ 15%,29.6%,,
C=C1C(c2ccc(Br)cc2)=CC(=O)N1c1ccc(F)cc1,34.5%,57.9%,≤ 15%,49.7%,≤ 15%,27.7%,≤ 15%,≤ 15%,9.23%,,
C=C1C(c2ccccc2F)=CC(=O)N1CCCC,33.5%,55.3%,≤ 15%,34.2%,≤ 15%,52.2%,≤ 15%,≤ 15%,38.2%,,
